In one assay the test system is HT-29. Description: Cytotoxicity against human HT-29 cells after 3 days by sulforhodamine B assay. In kind it is functional, cell-based. As to conditions: HT-29, 72 h. In a few lines: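 Antiproliferative assay on HT-29 colon cancer cells following a protocol from earlier work, with paclitaxel as the positive control.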
The test system of a further assay is MCF7. Description: Cytotoxicity against human MCF7 cells after 3 days by sulforhodamine B assay. In kind it is functional, cell-based. As to conditions: MCF7, 72 h. In a few lines:
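Antiproliferative assay on MCF-7 breast cancer cells following a published protocol, with camptothecin as the positive control.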
(In general: In SRB staining, fixed cells bind dye roughly in proportion to their protein.)

The structures appear in SMILES notation. Bounds are passed on as bounds.

One may read the IC50 as the concentration at which inhibition is half-maximal. Lower therefore signals inhibition by little substance. Regarding `COc1cc(O)c(C(=O)c2c(C)cc(O)cc2OC)c(O)c1Cl`, the IC50 in the assay on HT-29 and in the assay on MCF7 was over 20 µM each time.
On to `Cc1cc(O)cc2oc3cc(Cl)cc(O)c3c(=O)c12`, for which, in the assay with MCF7, the IC50 was over 20 µM.
In turn, `OCc1cc(O)cc(Br)c1O` gave an IC50 with MCF7 of 8.4 µM.
As for `COC1=CC(=O)C[C@@H](C)[C@]12Oc1c(Cl)c(OC)cc(OC)c1C2=O` [GRISEOFULVIN], the figures for the IC50 in the assay on HT-29 and with MCF7 were over 20 µM and 13.9 µM, respectively.
The corresponding values for `OCC(O)c1ccccc1` (racemic) are over 20 µM and over 20 µM.
With `COC1=CC(=O)C=C(C)[C@]12Oc1cc(OC)cc(OC)c1C2=O`, the concentration for half-maximal inhibition (IC50) in the assay on HT-29 and in the assay with MCF7 was over 20 µM in each case.
In the assay on HT-29, `CC(=O)O[C@H]1C(=O)[C@@]2(C)[C@H]([C@H](OC(=O)c3ccccc3)[C@]3(O)C[C@H](OC(=O)[C@H](O)[C@@H](NC(=O)c4ccccc4)c4ccccc4)C(C)=C1C3(C)C)[C@]1(OC(C)=O)CO[C@@H]1C[C@@H]2O` [PACLITAXEL] yielded an IC50 of 0.0014 µM.
Regarding `Cc1cc(O)cc2oc(=O)c3c(O)cc(O)cc3c12` [ALTERNARIOL], the IC50 in the assay on HT-29 and in the assay on MCF7 was over 20 µM in each case.
In the case of `CC[C@@]1(O)C(=O)OCc2c1cc1n(c2=O)Cc2cc3ccccc3nc2-1` [CAMPTOTHECIN], the IC50 in the assay with MCF7 worked out at 0.073 µM. That is a double-digit nanomolar value.
`OCc1cc(O)cc(Cl)c1O` had an IC50 in the assay with MCF7 of 14.9 µM.
As for `COc1cc(O)c2c(=O)c3c(C)cc(O)c(O)c3oc2c1`, the half-maximal inhibitory concentration (IC50) with HT-29 and in the assay with MCF7 was over 20 µM each time.
In the assay on MCF7, `O=C1C(CO)=C[C@@H](O)[C@@H](O)[C@H]1Br` registered an IC50 of 9.7 µM.
`O=C1C(CO)=C[C@@H](O)[C@@H](O)[C@@H]1Cl` came in with an IC50 in the assay with MCF7 of over 20 µM.
Regarding `Cc1cc(O)cc2oc3cc(O)cc(O)c3c(=O)c12` [NORLICHEXANTHONE], the half-inhibitory concentration (IC50) with HT-29 and in the assay on MCF7 was over 20 µM throughout.
In the assay with MCF7, `O=C1C(CO)=C[C@@H](O)[C@@H](O)[C@H]1Cl` had an IC50 of over 20 µM.
For `O=C1C(CO)=C[C@@H](O)[C@H]2O[C@@H]12` [EPOXYDON], the IC50 in the assay on HT-29 worked out at 14.1 µM; in the assay on MCF7, 5.7 µM.
In the assay on MCF7, `O=C1C(CO)=C[C@@H](O)[C@@H](O)[C@@H]1Br` came in with an IC50 of 9.7 µM.
As to `COc1cc(O)c2c(=O)c3c(C)cc(O)cc3oc2c1`, the IC50 in the assay with HT-29 and in the assay with MCF7 was over 20 µM in each case.
`COC1=CC(=O)C[C@@H](C)[C@]12Oc1cc(OC)cc(OC)c1C2=O`: the IC50 in the assay with HT-29 and with MCF7 was over 20 µM throughout.
For `OCc1cc(O)ccc1O` [GENTISYL ALCOHOL], the values for the IC50 in the assay with HT-29 and in the assay on MCF7 were 6.4 µM and 17.1 µM, respectively.
Regarding `COc1cc(O)c(C(=O)c2c(C)cc(O)cc2OC)c(O)c1`, the IC50 in the assay with HT-29 and in the assay with MCF7 was over 20 µM in each case.
For the compound `O=C(OCCO)c1ccccc1`, the IC50 with HT-29 and in the assay on MCF7 was over 20 µM each time.

These data come from ChEMBL document CHEMBL4118031, “Halogenated Compounds from Directed Fermentation of Penicillium concentricum, an Endophytic Fungus of the Liverwort Trichocolea tomentella” (J Nat Prod, 2017).
